# Reference: ChEMBL document CHEMBL1121765, “3-Phenylpiperidines. Central dopamine-autoreceptor stimulating activity” (1981)
# Active and inactive are the calls of the source. The rule behind the calls is not given here.
# Columns and labels:
# [1] = molecular target: T1, Dopamine receptor (Rattus norvegicus) (UniProt P25115+P19020+P30729+P18901+P61169); assay: Evaluation of Dopamine receptor activation in striatum of reserpinized rat; format: functional, tissue-based
# [2] = molecular target: T1, Dopamine receptor (Rattus norvegicus); assay: Dopamine receptor activation in striatum of reserpinized rat; Inactive at >45 uM/Kg.; format: tissue-based
# [3] = molecular target: T1, Dopamine receptor (Rattus norvegicus); assay: Dopamine receptor activation in limbic system of reserpinized rat; Inactive at >45 uM/Kg.; format: tissue-based
# [4] = molecular target: T1, Dopamine receptor (Rattus norvegicus); assay: Evaluation for Dopamine receptor activation in limbic system of reserpinized rat; format: tissue-based
# Rattus norvegicus [5] = assay: Motor activity in reserpinized rats when 2 umol/kg was administered subcutaneously
# Rattus norvegicus [6] = assay: Motor activity in reserpinized rats when 100 umol/kg was administered subcutaneously; format: functional
# Method in brief: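 Rats pretreated ip with reserpine (10 mg/kg) 6 h before testing; compound given sc in neck region, rats placed singly in photocell motility meters immediately after and motor activity recorded for 60 min, testing between 1 and 6 p.m.; saline controls; gross behaviour observed.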
SMILES,ED50 [2],ED50 [3],other results
CN1CCCC(c2cccc(O)c2)C1 (centres undefined),–,–,ED50 [1]: 2.5 µmol/kg
Oc1cccc(C2CCCN(Cc3ccccc3)C2)c1 (centres undefined),–,–,ED50 [1]: 24 µmol/kg
CCCN1CCCC(c2cccc(C(=O)OC)c2)C1 (centres undefined),inactive,inactive,–
CCCCCN1CCCC(c2cccc(O)c2)C1 (centres undefined),–,–,ED50 [1]: 0.9 µmol/kg
CCCN1CCCC(c2cccc(C(N)=O)c2)C1 (centres undefined),inactive,inactive,–
Oc1cccc(C2CCCN(C3CCCCC3)C2)c1 (centres undefined),–,–,ED50 [1]: 45 µmol/kg
CCCN1CCCC(c2ccccc2O)C1 (centres undefined),inactive,inactive,–
CCCN1CCC(c2cccc(O)c2)C1 (centres undefined),–,–,ED50 [4]: 45 µmol/kg; ED50 [1]: 45 µmol/kg
CN1CCc2cccc3c2[C@H]1Cc1ccc(O)c(O)c1-3 [APOMORPHINE],–,–,Motor activity (Rattus norvegicus [5]): 624
CCCNCCc1cccc(O)c1,–,–,ED50 [4]: 0.9 µmol/kg; ED50 [1]: 0.8 µmol/kg
Oc1cccc(C2=CN3CCC2CC3)c1,inactive,inactive,–
CCCN1CCCC(c2ccccc2)C1 (centres undefined),inactive,inactive,–
CCCN1CCCC(c2cccc(CO)c2)C1 (centres undefined),inactive,inactive,–
Oc1cccc(C2CCNC2)c1 (centres undefined),inactive,inactive,–
CCCN1CCCC(c2cccc(OC)c2)C1 (centres undefined),inactive,inactive,–
Br.CCCN1CCCC(c2ccc(O)c(O)c2)C1 (centres undefined),–,–,Motor activity (Rattus norvegicus [6]): 522
CC(C)(C)CN1CCCC(c2cccc(O)c2)C1 (centres undefined),–,–,ED50 [1]: > 2.8 µmol/kg
CCCN1CCCCC(c2cccc(O)c2)C1 (centres undefined),inactive,inactive,–
CC(C)N1CCC(c2cccc(O)c2)C1 (centres undefined),inactive,inactive,–
CCCN1CCCC(c2cccc(N)c2)C1 (centres undefined),inactive,inactive,–
Oc1cccc(C2CN3CCC2CC3)c1 (centres undefined),inactive,inactive,–
CCCN1CCCC(c2cccc(C)c2)C1 (centres undefined),inactive,inactive,–
Oc1cccc(-c2cccnc2)c1,inactive,inactive,–
CCCN1CCCC(c2cccc(C#N)c2)C1 (centres undefined),inactive,inactive,–
Br.CCCN1CCCC(c2cccc(O)c2)C1 (centres undefined),–,–,Motor activity (Rattus norvegicus [6]): 55
CCCN1CCCC(c2ccc(O)cc2)C1 (centres undefined),inactive,inactive,–
